Source: ChEMBL document CHEMBL1135850, “P1 Phenethyl peptide boronic acid inhibitors of HCV NS3 protease” (Bioorg Med Chem Lett, 2002)
Peptide text beside a SMILES is read from it. * marks the point of attachment. X5 = Cc1ccc(CC[C@H](N*)B2O[C@@H]3C[C@@H]4C[C@@H](C4(C)C)[C@]3(C)O2)c(C)c1; X7 = Cc1ccc(C)c(CC[C@H](N*)B2O[C@@H]3C[C@@H]4C[C@@H](C4(C)C)[C@]3(C)O2)c1; X2 = Cc1ccccc1CC[C@H](N*)B1O[C@@H]2C[C@@H]3C[C@@H](C3(C)C)[C@]2(C)O1

Molecular target: NS3 (Hepatitis C virus, UniProt A3EZJ3)
Test: Inhibitory concentration against Hepatitis C virus NS3 protease
Parameters: species or system Hepacivirus hominis
Outline: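 Continuous fluorescence assay with 4 nM NS3 protease plus NS4A cofactor peptide, in 50 mM Tris pH 7.0, 5 mM DTT, 50% glycerol, 2% CHAPS. Serially diluted inhibitors, given as boronic acid pinanediol esters, were preincubated with enzyme for 15 min. The reaction was started with the FRET ester substrate Ac-DED(EDANS)EEAbuψ[COO]ASK(DABCYL)-NH2 at ambient temperature and read at excitation 360 nm, emission 530 nm.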

Point of comparison: Cc1ccc(C)c(CC[C@H](NC(=O)[C@@H]2CCCN2C(=O)[C@@H](NC(=O)[C@@H](NC(=O)[C@H](CCC(=O)O)NC(=O)[C@@H](N)CC(=O)O)C(C)C)C(C)C)B2O[C@@H]3C[C@@H]4C[C@@H](C4(C)C)[C@]3(C)O2)c1 (H-DEVVP-X7), IC50 1000 nM. Against it:
- Cc1ccccc1CC[C@H](NC(=O)[C@@H]1CCCN1C(=O)[C@@H](NC(=O)[C@@H](NC(=O)[C@H](CCC(=O)O)NC(=O)[C@@H](N)CC(=O)O)C(C)C)C(C)C)B1O[C@@H]2C[C@@H]3C[C@@H](C3(C)C)[C@]2(C)O1 (H-DEVVP-X2) — within 1.5-fold, 820 nM
- Cc1ccc(CC[C@H](NC(=O)[C@@H]2CCCN2C(=O)[C@@H](NC(=O)[C@@H](NC(=O)[C@H](CCC(=O)O)NC(=O)[C@@H](N)CC(=O)O)C(C)C)C(C)C)B2O[C@@H]3C[C@@H]4C[C@@H](C4(C)C)[C@]3(C)O2)c(C)c1 (H-DEVVP-X5) — 1.9-fold lower, 530 nM

Molecular target: T1, Neutrophil elastase (Homo sapiens, UniProt P08246)
T1 sequence (P08246 whole entry): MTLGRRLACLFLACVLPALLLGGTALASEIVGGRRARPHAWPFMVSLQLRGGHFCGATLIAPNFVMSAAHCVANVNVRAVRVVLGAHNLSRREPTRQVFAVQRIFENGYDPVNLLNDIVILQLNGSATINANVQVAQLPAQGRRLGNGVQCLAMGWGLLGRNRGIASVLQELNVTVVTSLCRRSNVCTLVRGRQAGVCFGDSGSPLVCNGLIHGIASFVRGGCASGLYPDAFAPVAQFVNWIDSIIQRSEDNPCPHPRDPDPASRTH
Test: Inhibitory concentration against Human leukocyte Elastase
Outline: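 Human neutrophil elastase (stock 1 mg/mL in PBS with 10% glycerol) with MeO-Suc-Ala-Ala-Pro-Val-p-nitroanilide substrate in PBS at room temperature, DMSO ≤2%. Inhibitors were tested as pinanediol esters. Substrate hydrolysis was followed at 405 nm to derive kinetic parameters.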

Point of comparison: Cc1ccc(CC[C@H](NC(=O)[C@H]2CCCN2C(=O)[C@@H](NC(=O)[C@@H](NC(=O)[C@H](CCC(=O)O)NC(=O)[C@@H](N)CC(=O)O)C(C)C)C(C)C)B2O[C@@H]3C[C@@H]4C[C@@H](C4(C)C)[C@]3(C)O2)cc1, IC50 5000 nM. Against it:
- CC(C)[C@H](NC(=O)[C@H](CCC(=O)O)NC(=O)[C@@H](N)CC(=O)O)C(=O)N[C@H](C(=O)N1CCC[C@@H]1C(=O)N[C@@H](CCc1ccc(F)cc1)B1O[C@@H]2C[C@@H]3C[C@@H](C3(C)C)[C@]2(C)O1)C(C)C — 6.2-fold lower, 800 nM
- CC(C)[C@H](NC(=O)[C@H](CCC(=O)O)NC(=O)[C@@H](N)CC(=O)O)C(=O)N[C@H](C(=O)N1CCC[C@@H]1C(=O)N[C@@H](CCc1ccc(-c2ccccc2)cc1)B1O[C@@H]2C[C@@H]3C[C@@H](C3(C)C)[C@]2(C)O1)C(C)C — 5.6-fold lower, 900 nM
- CC[C@H](NC(=O)[C@H]1CCCN1C(=O)[C@@H](NC(=O)[C@@H](NC(=O)[C@H](CCC(=O)O)NC(=O)[C@@H](N)CC(=O)O)C(C)C)C(C)C)B1O[C@@H]2C[C@@H]3C[C@@H](C3(C)C)[C@]2(C)O1 — 250-fold lower, 20 nM
- CC(C)[C@H](NC(=O)[C@H](CCC(=O)O)NC(=O)[C@@H](N)CC(=O)O)C(=O)N[C@H](C(=O)N1CCC[C@@H]1C(=O)N[C@@H](CCc1ccc(Oc2ccccc2)cc1)B1O[C@@H]2C[C@@H]3C[C@@H](C3(C)C)[C@]2(C)O1)C(C)C — 23-fold lower, 220 nM
- CC(C)[C@H](NC(=O)[C@H](CCC(=O)O)NC(=O)[C@@H](N)CC(=O)O)C(=O)N[C@H](C(=O)N1CCC[C@@H]1C(=O)N[C@@H](CCc1ccc(C(F)(F)F)cc1)B1O[C@@H]2C[C@@H]3C[C@@H](C3(C)C)[C@]2(C)O1)C(C)C — 2.8-fold lower, 1800 nM
- CC(C)[C@H](NC(=O)[C@H](CCC(=O)O)NC(=O)[C@@H](N)CC(=O)O)C(=O)N[C@H](C(=O)N1CCC[C@@H]1C(=O)N[C@@H](CCc1ccc(Cl)cc1)B1O[C@@H]2C[C@@H]3C[C@@H](C3(C)C)[C@]2(C)O1)C(C)C — 3.6-fold lower, 1400 nM
- CC(C)c1ccc(CC[C@H](NC(=O)[C@H]2CCCN2C(=O)[C@@H](NC(=O)[C@@H](NC(=O)[C@H](CCC(=O)O)NC(=O)[C@@H](N)CC(=O)O)C(C)C)C(C)C)B2O[C@@H]3C[C@@H]4C[C@@H](C4(C)C)[C@]3(C)O2)cc1 — 11-fold lower, 450 nM
- CC(C)[C@H](NC(=O)[C@H](CCC(=O)O)NC(=O)[C@@H](N)CC(=O)O)C(=O)N[C@H](C(=O)N1CCC[C@@H]1C(=O)N[C@@H](CCc1ccc(C2CCCCC2)cc1)B1O[C@@H]2C[C@@H]3C[C@@H](C3(C)C)[C@]2(C)O1)C(C)C — 12-fold lower, 400 nM
- CC(C)[C@H](NC(=O)[C@H](CCC(=O)O)NC(=O)[C@@H](N)CC(=O)O)C(=O)N[C@H](C(=O)N1CCC[C@@H]1C(=O)N[C@@H](CCc1ccc(C(C)(C)C)cc1)B1O[C@@H]2C[C@@H]3C[C@@H](C3(C)C)[C@]2(C)O1)C(C)C — 15-fold lower, 340 nM
- CC(C)CCC[C@H](NC(=O)[C@H]1CCCN1C(=O)[C@@H](NC(=O)[C@@H](NC(=O)[C@H](CCC(=O)O)NC(=O)[C@@H](N)CC(=O)O)C(C)C)C(C)C)B1O[C@@H]2C[C@@H]3C[C@@H](C3(C)C)[C@]2(C)O1 — within 1.5-fold, 7300 nM
- CC(C)[C@H](NC(=O)[C@H](CCC(=O)O)NC(=O)[C@@H](N)CC(=O)O)C(=O)N[C@H](C(=O)N1CCC[C@@H]1C(=O)N[C@@H](CCc1ccc(Br)cc1)B1O[C@@H]2C[C@@H]3C[C@@H](C3(C)C)[C@]2(C)O1)C(C)C — 3.1-fold lower, 1600 nM
